Assay results as given in ChEMBL document CHEMBL3232844, “Synthesis and structure activity relationships of schweinfurthin indoles” (2014).

Tests used:
Format in all cases: functional
RPMI-8226 = experiment: Cytotoxicity against human RPMI8226 cells; details: for CC50: read-out: pLC50 (the source's name) (converted); for TGI: read-out: pTGI (converted)
In short: (§1)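 Tested in a 60-cell-line human tumor panel screen; the read-out is growth inhibition, reported as GI50 for each cell line.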

SR = experiment: Cytotoxicity against human SR cells; details: for CC50: read-out: pLC50 (the source's name) (converted); for TGI: read-out: pTGI (converted)
In short: (§2)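 Cell line run as part of the 60-cell-line screening panel; growth inhibition was reported as a GI50 for each line.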

[1] = Cytotoxicity against human EKVX cells; details: for CC50: read-out: pLC50 (the source's name) (converted); for TGI: read-out: pTGI (converted); in short: as §1
HOP-92 = experiment: Cytotoxicity against human HOP92 cells; details: for CC50: read-out: pLC50 (the source's name) (converted); for TGI: read-out: pTGI (converted); in short: as §1
HT-29 = experiment: Cytotoxicity against human HT-29 cells; details: for CC50: read-out: pLC50 (the source's name) (converted); for TGI: read-out: pTGI (converted); in short: as §1
SW-620 = experiment: Cytotoxicity against human SW620 cells; details: for CC50: read-out: pLC50 (the source's name) (converted); for TGI: read-out: pTGI (converted); in short: as §2
SF-295 = experiment: Cytotoxicity against human SF295 cells; details: for CC50: read-out: pLC50 (the source's name) (converted); for TGI: read-out: pTGI (converted); in short: as §1
U-251 = experiment: Cytotoxicity against human U251 cells; details: for CC50: read-out: pLC50 (the source's name) (converted); for TGI: read-out: pTGI (converted); in short: as §2
Malme-3M = experiment: Cytotoxicity against human MALME-3M cells; details: for CC50: read-out: pLC50 (the source's name) (converted); for TGI: read-out: pTGI (converted); in short: as §1
NCI-H522 = experiment: Cytotoxicity against human NCI-H522 cells; details: for CC50: read-out: pLC50 (the source's name) (converted); for TGI: read-out: pTGI (converted); in short: as §1
SK-MEL-28 = experiment: Cytotoxicity against human SK-MEL-28 cells; details: for CC50: read-out: pLC50 (the source's name) (converted); for TGI: read-out: pTGI (converted); in short: as §1
[2] = Cytotoxicity against human UACC257 cells; details: for GI50: UACC-257; for CC50: UACC-257, read-out: pLC50 (the source's name) (converted); for TGI: UACC-257, read-out: pTGI (converted); in short: as §2
[3] = Cytotoxicity against human OVCAR3 cells; details: for GI50: OVCAR-3; for CC50: OVCAR-3, read-out: pLC50 (the source's name) (converted); for TGI: OVCAR-3, read-out: pTGI (converted); in short: as §1
RXF 393 = experiment: Cytotoxicity against human RXF393 cells; details: for TGI: read-out: pTGI (converted); in short: as §1
SN12C = experiment: Cytotoxicity against human SN12C cells; details: for TGI: read-out: pTGI (converted); in short: as §1
TK-10 = experiment: Cytotoxicity against human TK10 cells; details: for TGI: read-out: pTGI (converted); in short: as §2
[4] = Cytotoxicity against human Hs578T cells; details: Hs-578T; for TGI: read-out: pTGI (converted); in short: as §1

CC1(C)[C@H](O)CC[C@@]2(C)Oc3c(O)cc(/C=C/c4cc(O)c5cc[nH]c5c4)cc3C[C@H]12
GI50 (RPMI-8226): 0.0158 µM
CC50 (RPMI-8226): 11.5 µM
TGI (RPMI-8226): 0.0661 µM
GI50 (SR): 0.123 µM
CC50 (SR): > 100 µM
TGI (SR): 21.4 µM
GI50 [1]: 0.794 µM
CC50 [1]: > 100 µM
TGI [1]: 16.2 µM
GI50 (HOP-92): 0.501 µM
CC50 (HOP-92): > 100 µM
TGI (HOP-92): 5.5 µM
GI50 (HT-29): 1.17 µM
CC50 (HT-29): 45.7 µM
TGI (HT-29): 4.17 µM
GI50 (SW-620): 0.214 µM
CC50 (SW-620): 6.46 µM
TGI (SW-620): 1.35 µM
GI50 (SF-295; read-out: GI50): 0.089 µM
GI50 (SF-295; read-out: pGI50 (converted)): 0.0891 µM
CC50 (SF-295): 3.16 µM
TGI (SF-295): 0.427 µM
GI50 (U-251): 0.0891 µM
CC50 (U-251): > 100 µM
TGI (U-251): 20 µM
GI50 (Malme-3M): 3.02 µM
CC50 (Malme-3M): 60.3 µM
TGI (Malme-3M): 17 µM
GI50 (NCI-H522): 1.07 µM
CC50 (NCI-H522): 38 µM
TGI (NCI-H522): 6.92 µM
GI50 (SK-MEL-28): 6.17 µM
CC50 (SK-MEL-28): > 100 µM
TGI (SK-MEL-28): > 100 µM
GI50 [2]: 3.8 µM
CC50 [2]: 66.1 µM
TGI [2]: 16.2 µM
GI50 [3]: 3.47 µM
CC50 [3]: 66.1 µM
TGI [3]: 21.4 µM
GI50 (RXF 393): 0.01 µM
LC50 (RXF 393): 0.389 µM
TGI (RXF 393): 0.0246 µM
GI50 (SN12C): 10.2 µM
LC50 (SN12C): > 100 µM
TGI (SN12C): 63.1 µM
GI50 (TK-10): 3.55 µM
LC50 (TK-10): > 100 µM
TGI (TK-10): 34.7 µM
GI50 [4]: 0.01 µM
LC50 [4]: > 100 µM
TGI [4]: 0.427 µM

COc1cc(/C=C/c2cc(OC)c3c(CC=C(C)C)c[nH]c3c2)cc2c1O[C@]1(C)CC[C@@H](O)C(C)(C)[C@H]1C2
GI50 (RPMI-8226): 0.0776 µM
TGI (RPMI-8226): 0.355 µM
GI50 (SR): 0.324 µM
CC50 (SR): > 100 µM
TGI (SR): 5.5 µM
GI50 [1]: 0.832 µM
CC50 [1]: > 100 µM
TGI [1]: 6.61 µM
GI50 (HOP-92): 0.178 µM
CC50 (HOP-92): 93.3 µM
TGI (HOP-92): 5.62 µM
GI50 (HT-29): 0.107 µM
CC50 (HT-29): 2.82 µM
TGI (HT-29): 0.708 µM
GI50 (SW-620): 0.288 µM
CC50 (SW-620): 4.07 µM
TGI (SW-620): 1.12 µM
GI50 (SF-295; read-out: GI50): 0.048 µM
GI50 (SF-295; read-out: pGI50 (converted)): 0.0479 µM
CC50 (SF-295): 0.871 µM
TGI (SF-295): 0.219 µM
GI50 (U-251): 0.0759 µM
CC50 (U-251): 12.9 µM
TGI (U-251): 2.29 µM
GI50 (Malme-3M): 2 µM
CC50 (Malme-3M): 91.2 µM
TGI (Malme-3M): 8.71 µM
GI50 (NCI-H522): 0.646 µM
CC50 (NCI-H522): 5.25 µM
TGI (NCI-H522): 2 µM
GI50 (SK-MEL-28): 0.347 µM
CC50 (SK-MEL-28): 15.8 µM
TGI (SK-MEL-28): 2.24 µM
GI50 [2]: 2.09 µM
CC50 [2]: 49 µM
TGI [2]: 12.9 µM
GI50 [3]: 2.82 µM
CC50 [3]: 38 µM
TGI [3]: 12 µM
GI50 (RXF 393): 0.0263 µM
LC50 (RXF 393): 0.724 µM
TGI (RXF 393): 0.105 µM
GI50 (SN12C): 2.51 µM
LC50 (SN12C): 52.5 µM
TGI (SN12C): 19.1 µM
GI50 (TK-10): 2.75 µM
LC50 (TK-10): 66.1 µM
TGI (TK-10): 17.4 µM
GI50 [4]: 0.0537 µM
LC50 [4]: > 100 µM
TGI [4]: 0.692 µM

COc1cc(/C=C/c2cc(O)c3c(c2)C[C@@H]2C(C)(C)[C@H](O)CC[C@@]2(C)O3)cc2[nH]cc(CC=C(C)C)c12
GI50 (RPMI-8226): 0.0112 µM
CC50 (RPMI-8226): > 100 µM
TGI (RPMI-8226): 0.417 µM
GI50 (SR): 0.155 µM
CC50 (SR): > 100 µM
TGI (SR): 32.4 µM
GI50 [1]: 3.89 µM
CC50 [1]: 81.3 µM
TGI [1]: 39.8 µM
GI50 (HOP-92): 1.15 µM
CC50 (HOP-92): 81.3 µM
TGI (HOP-92): 22.9 µM
GI50 (HT-29): 0.832 µM
CC50 (HT-29): 21.4 µM
TGI (HT-29): 5.37 µM
GI50 (SW-620): 0.302 µM
CC50 (SW-620): 21.4 µM
TGI (SW-620): 4.27 µM
GI50 (SF-295; read-out: GI50): < 0.023 µM
GI50 (SF-295; read-out: pGI50 (converted)): 0.0234 µM
CC50 (SF-295): 6.46 µM
TGI (SF-295): 0.115 µM
GI50 (U-251): 0.01 µM
CC50 (U-251): 60.3 µM
TGI (U-251): 32.4 µM
GI50 (Malme-3M): 5.37 µM
CC50 (Malme-3M): > 100 µM
TGI (Malme-3M): 31.6 µM
GI50 (NCI-H522): 1.66 µM
CC50 (NCI-H522): 20.9 µM
TGI (NCI-H522): 7.24 µM
GI50 (SK-MEL-28): 0.676 µM
CC50 (SK-MEL-28): 46.8 µM
TGI (SK-MEL-28): 10.7 µM
GI50 [2]: 14.5 µM
CC50 [2]: 77.6 µM
TGI [2]: 49 µM
GI50 [3]: 8.71 µM
CC50 [3]: 63.1 µM
TGI [3]: 36.3 µM
GI50 (RXF 393): 0.01 µM
LC50 (RXF 393): 8.51 µM
TGI (RXF 393): 0.0339 µM
GI50 (SN12C): 8.51 µM
LC50 (SN12C): 75.9 µM
TGI (SN12C): 45.7 µM
GI50 (TK-10): 8.32 µM
LC50 (TK-10): 69.2 µM
TGI (TK-10): 40.7 µM
GI50 [4]: 0.01 µM
LC50 [4]: > 100 µM
TGI [4]: 0.977 µM
